The values that follow come from ChEMBL document CHEMBL5678801, “A benzothiophene inhibitor of mitogen-activated protein kinase-activated protein kinase 2 inhibits tumor necrosis factor alpha production and has oral anti-inflammatory efficacy in acute and chronic models of inflammation” (J Pharmacol Exp Ther, 2010).

Data set [1] concerns the target T1, Mitogen-activated protein kinase kinase kinase 5 (Homo sapiens, UniProt Q99683).
T1 sequence (Q99683 whole entry): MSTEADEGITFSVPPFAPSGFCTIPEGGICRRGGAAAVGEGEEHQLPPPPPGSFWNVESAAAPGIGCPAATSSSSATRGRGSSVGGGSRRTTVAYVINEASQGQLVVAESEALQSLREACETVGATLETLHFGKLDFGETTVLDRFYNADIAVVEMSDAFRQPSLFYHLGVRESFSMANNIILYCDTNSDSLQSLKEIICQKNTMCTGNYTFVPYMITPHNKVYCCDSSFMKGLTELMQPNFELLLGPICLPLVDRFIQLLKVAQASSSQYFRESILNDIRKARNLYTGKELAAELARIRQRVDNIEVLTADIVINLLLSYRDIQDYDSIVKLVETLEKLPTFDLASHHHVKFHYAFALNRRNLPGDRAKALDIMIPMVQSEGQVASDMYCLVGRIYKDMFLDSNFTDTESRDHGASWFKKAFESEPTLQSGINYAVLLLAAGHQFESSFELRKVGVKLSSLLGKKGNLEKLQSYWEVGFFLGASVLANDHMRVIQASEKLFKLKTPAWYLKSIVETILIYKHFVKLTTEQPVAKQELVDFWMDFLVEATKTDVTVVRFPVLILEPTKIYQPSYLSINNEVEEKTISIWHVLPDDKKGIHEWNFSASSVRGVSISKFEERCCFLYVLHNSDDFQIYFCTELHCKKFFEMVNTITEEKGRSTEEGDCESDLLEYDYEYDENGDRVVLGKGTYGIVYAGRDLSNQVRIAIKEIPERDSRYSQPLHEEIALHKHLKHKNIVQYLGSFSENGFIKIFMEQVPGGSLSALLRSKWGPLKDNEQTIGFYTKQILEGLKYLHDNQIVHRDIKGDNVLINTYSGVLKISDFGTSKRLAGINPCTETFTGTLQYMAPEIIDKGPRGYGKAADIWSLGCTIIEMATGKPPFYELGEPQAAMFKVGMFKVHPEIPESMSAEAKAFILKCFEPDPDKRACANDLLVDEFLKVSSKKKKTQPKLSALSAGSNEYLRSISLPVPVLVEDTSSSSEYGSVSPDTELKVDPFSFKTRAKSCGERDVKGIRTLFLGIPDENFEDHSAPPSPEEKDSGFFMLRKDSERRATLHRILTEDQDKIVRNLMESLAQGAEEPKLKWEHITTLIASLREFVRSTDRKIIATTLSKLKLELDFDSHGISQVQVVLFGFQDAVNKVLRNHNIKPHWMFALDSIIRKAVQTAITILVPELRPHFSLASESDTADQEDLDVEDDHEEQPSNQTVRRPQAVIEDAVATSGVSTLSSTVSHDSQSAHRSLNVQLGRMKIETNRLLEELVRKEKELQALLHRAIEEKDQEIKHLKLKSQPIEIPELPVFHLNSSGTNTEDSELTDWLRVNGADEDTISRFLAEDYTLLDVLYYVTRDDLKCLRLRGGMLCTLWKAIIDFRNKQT
Put plainly: Inhibition of ASK1 (unknown origin). The procedure, abridged: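 Kinase panel: 200 kinases were first screened at 1 μM inhibitor for percent inhibition. Those above 50% inhibition were then titrated for IC50. MgATP was fixed at the Km(app) determined for each enzyme.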

A short description of data set [2]: Unbound plasma concentration in po dosed LPS-induced Lewis rat model at ED80 concentration measured after 5.5 hrs of initial dose by LC-MS/MS analysis. The class given is ADME, organism-based. To be noted: in vivo. A digest of the protocol: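 Male Lewis rats (225-250 g, 5 per group) were fasted 18 h, then dosed orally at 0.2-60 mg/kg as a suspension in 0.5% methylcellulose/0.025% Tween 20. LPS 1 mg/kg was given i.v. 4 h later. Blood was taken by cardiac puncture 90 min after LPS. Serum TNFα was read by ELISA and drug by LC-MS/MS, three independent experiments. 4-parameter fit. Unbound values were corrected with measured rat plasma protein binding.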

Data set [3] is described as follows: Inhibition of IL-6 production in LPS induced human PBMC cells preincubated with compound for 1 hr followed by LPS induction and measured after 16 hrs by MSD analysis. The class given is functional, cell-based. A digest of the protocol:
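Human PBMCs were pretreated with compound for 1 h (<1% DMSO final), then stimulated with LPS 100 ng/ml at 37°C. Cytokines in culture media were read by MSD 4-plex: TNFα at 4 h; IL-1β, IL-6 and IL-8 at 16 h. Data are means ±S.E.M. of two independent experiments in duplicate, three donors. IC50 by 4-parameter nonlinear regression.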

Data set [4] is described as follows: Inhibition of TNF-alpha production in LPS-induced human U-937 cells preincubated with compound for 1 hr followed by LPS induction and measured after 4 hrs by MSD analysis. The class given is functional, cell-based. The procedure, abridged: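 U937 cells were pretreated with compound for 1 h (<1% DMSO final), then stimulated with LPS 100 ng/ml at 37°C. Media TNFα was read at 4 h by MSD electrochemiluminescence. Three separate experiments in duplicate, mean ±S.E.M. IC50 by 4-parameter nonlinear regression.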

The nature of data set [5]: Inhibition of TNFalpha production in LPS induced human Whole blood cell preincubated with compound for 1 hr followed by LPS induction and measured after 4 hrs. The class given is functional, cell-based. A digest of the protocol:
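Human whole blood was stimulated with LPS 100 ng/ml for 4 h. Plasma TNFα was read by MSD kit. Three separate experiments in duplicate, mean ±S.E.M. IC50 by 4-parameter nonlinear regression.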

Data set [6] can be described thus: AUC in chronic SCW-induced arthritis Lewis rat model plasma at ED50 concentration. The class given is ADME, cell-free. The procedure, abridged:
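Female Lewis rats (125-140 g) received a single i.p. streptococcal cell wall injection. Animals showing the acute phase were pooled, 4-8 per group over three experiments. Dosing was oral gavage b.i.d., days 10-21, in methylcellulose-Tween-20 vehicle. Hind paw volume was read by displacement plethysmometer on day 21, as % inhibition of swelling. Plasma was sampled up to 11 h after the last dose, 3 rats per dose. ED values came from fitted curves.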

Usually IC50 stands for the concentration that inhibits the measured activity by half. Broadly, the AUC is the area under the concentration-time curve, a measure of exposure. Low readings indicate low exposure, high ones high exposure. Consider `Cc1ccc(-c2ccc3c(ccc4sc5c(c43)NC[C@@H](C)NC5=O)n2)cn1`, for which the IC50 in data set [1] turned out to be 60 nM; in data set [3], 1260 nM; in data set [4] it was 159 nM; in data set [5] it was 1970 nM. The Cp(f) in data set [2] came out at 340 nM. For the same compound, the AUC in data set [6] turned out to be 34 µM·h.
